TNAP act hi DEA: TNAP activators at high phosphate acceptor level, primary screen, biochemical, luminescence, uHTS; AID 1136, 2008; Alkaline phosphatase, tissue-nonspecific isozyme (Homo sapiens), P05186; activation factor at 20 µM; purified TNAP, CDP-star luminescence, 1 M DEA, 30 min; active compounds read high; 0 = EDTA background, 1 = DMSO-only activity; 200,000 tested, under 10 active;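 active = activation factor at least 2 at 20 µM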
Target sequence (P05186 whole entry, looked up): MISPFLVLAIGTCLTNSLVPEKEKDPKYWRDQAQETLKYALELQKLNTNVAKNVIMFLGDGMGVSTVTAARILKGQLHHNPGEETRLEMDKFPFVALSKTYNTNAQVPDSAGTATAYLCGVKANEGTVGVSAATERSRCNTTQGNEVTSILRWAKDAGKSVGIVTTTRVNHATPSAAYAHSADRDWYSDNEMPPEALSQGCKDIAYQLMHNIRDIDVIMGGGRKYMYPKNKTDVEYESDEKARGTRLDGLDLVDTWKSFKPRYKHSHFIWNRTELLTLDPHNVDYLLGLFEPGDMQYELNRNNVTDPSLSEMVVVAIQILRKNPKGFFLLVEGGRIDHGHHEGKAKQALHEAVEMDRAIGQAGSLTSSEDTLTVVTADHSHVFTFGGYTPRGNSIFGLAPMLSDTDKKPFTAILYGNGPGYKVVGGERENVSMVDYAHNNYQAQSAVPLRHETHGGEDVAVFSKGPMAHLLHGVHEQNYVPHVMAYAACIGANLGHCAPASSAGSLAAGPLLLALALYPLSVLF
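Test system – human TNAP · Doses – 20 µM single point · Incubation – 30 min, room temperature · Signal – luminescent substrate turnover signal · Read-out basis – activation factor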
PMI act hi M6P: human PMI activators, high substrate, primary screen, biochemical, fluorescence intensity, near-saturating mannose 6-phosphate | Mannose-6-phosphate isomerase (Homo sapiens), P34949 | coupled PMI enzyme assay, resazurin fluorescence, 20 min; active compounds read high; 1 = untreated enzyme, 0 = substrate-free blank | activation factor at 20 µM | 0.34% of 190,000 active;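 active = activation factor of 2 or more at 20 µM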
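Material: human phosphomannose isomerase with PGI, G6PDH, diaphorase coupling enzymes. Quantity: 15 ng/mL PMI. Medium: HEPES pH 7.4 buffer with MgCl2 and Tween-20. Reagent: Near-saturating mannose-6-phosphate, 1.0 mM. Compound: 20 µM single dose. Times: enzyme reaction with compound 20 min at room temperature. Detection: resorufin fluorescence at Ex 544/Em 590 nm.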
PMI act: activators of human PMI, primary screen, biochemical, fluorescence intensity, near-Km mannose 6-phosphate; purified human PMI, coupled resazurin fluorescence, 20 min; active compounds read high; 1 = vehicle control, 0 substrate-free wells; Mannose-6-phosphate isomerase (Homo sapiens), P34949; AID 1214, 2008; 0.005% of 190,000 active; activation factor at 20 µM;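 active = activation factor of 2 or more at 20 µM, relative to plate controls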
TNAP inh hiacc: human TNAP enzyme inhibitors, primary screen, biochemical, luminescent, high phosphate acceptor level, uHTS; purified TNAP, CDP-star luminescence, 1 M DEA; inhibition, % at 20 µM; 0.03% of 200,000 active; AID 1135, 2008;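 active = over 50% inhibition of tissue-nonspecific alkaline phosphatase at 20 µM in the single-dose screen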
TNAP inh no acc: human TNAP enzyme inhibitors, primary screen, biochemical, luminescent, no phosphate acceptor, uHTS | Alkaline phosphatase, tissue-nonspecific isozyme (Homo sapiens), P05186 | purified TNAP, CDP-star luminescence, 30 min | inhibition, % at 20 µM | 0.26% of 200,000 active;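 active = tissue-nonspecific alkaline phosphatase inhibition above about 50% at 20 µM in the single-dose screen, limit read from the data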
Hits are given with their value; n = inactive. Most compounds without a hit are left out; they make up all but 0.64% or so of the library.

SMILES	TNAP act hi DEA	PMI act hi M6P	PMI act	TNAP inh hiacc	TNAP inh no acc
COc1cc(N/C(N)=N/c2nc(C)cc(C)n2)c(OC)cc1Cl	n	n	n	n	n
COCCCNC(=O)c1cccn2c(=O)c3cc4ccccc4cc3nc12	n	n	n	n	n
CCOc1ccc(-c2cc(C(=O)NN)[nH]n2)cc1	n	n	n	n	67
O=C(N/N=C/c1ccc(N2CCOCC2)cc1)c1ccccc1OCCOc1ccccc1	n	n	n	n	n
CCOc1cc(/C=N/Nc2cccc(C(=O)O)c2)ccc1OC(=O)c1ccccc1	n	2.3	n	n	n
Cc1ccc(NC(=O)COC(=O)/C=C/c2ccc(Br)o2)cc1S(=O)(=O)N(C)C	n	2.2	n	n	n
N#CC1=C(N)Oc2n[nH]c(-c3cccs3)c2C1C1C=CCCC1 (configuration not stated)	n	n	n	n	54

Source: PubChem
